Source: the EternaBench riboswitch data

Legend:
MS2 coat protein [1] = test: apparent Kd, MS2 coat protein; higher = weaker binding; RNA-MaP array; settings: designed as: OFF switch for flavin mononucleotide
Procedure, shortened: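 With or without input ligand, designed RNAs transcribed on an Illumina sequencing chip from sequenced DNA templates were incubated at room temperature with fluorescently labeled MS2 coat protein at 1.5 nM to 3 μM. The buffer was Tris-HCl pH 7.5 with KCl, MgCl2, BSA, DTT, tRNA and Tween20, and incubation ran 0.8–1.5 h at the lowest and 10–20 min at the highest concentrations. Apparent Kd is reported as the median of fits to binding curves from individual clusters. Designs measured on fewer than 10 clusters are not included.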

MS2 coat protein [2] = test: apparent Kd, MS2 coat protein; higher = weaker binding; RNA-MaP array; FMN 200 µM where present
Procedure, shortened: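 Stalled E. coli RNA polymerase transcribed the designs on Illumina sequencing-chip clusters. SNAP-549-labelled MS2 coat protein was titrated from 0.7 or 1.5 nM, doubling to 3 µM, without and then with constant ligand, in 100 mM Tris-HCl pH 7.5, 80 mM KCl, 4 mM MgCl2, BSA, DTT, yeast tRNA and Tween-20. Per-cluster binding curves were fitted to green signal normalised to red-channel RNA signal and control-cluster median Fmax. The apparent Kd is the median of the filtered fits.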

[3] = ligand present: flavin mononucleotide
[4] = designed as: OFF switch for flavin mononucleotide, no ligand
[5] = ligand present: flavin mononucleotide, designed as: OFF switch for flavin mononucleotide
[6] = designed as: ON switch for flavin mononucleotide, no ligand
[7] = ligand present: flavin mononucleotide, designed as: ON switch for flavin mononucleotide

Sequence	apparent Kd (MS2 coat protein [2]; [4])	apparent Kd (MS2 coat protein [2]; [5])	apparent Kd (MS2 coat protein [2]; [6])	apparent Kd (MS2 coat protein [2]; [7])	also measured
ACCUCGUAAGGAUAUAGAUGCCCGUACACAACAACAGAACUCUAGAAGGUACAUGAGGAUCACCCAUGUUGAUG					apparent Kd (MS2 coat protein [1]; no ligand): 21.5 nM; apparent Kd (MS2 coat protein [1]; [3]): 20.9 nM
AGACCAUCCUUAGGAUAUGGCUAUCUUAUCAAGCCAGAAGGAAGGGCCUCAUCUAACAUGAGGAUCACCCAUGUGCGCAAGUUU					apparent Kd (MS2 coat protein [1]; no ligand): 81.3 nM; apparent Kd (MS2 coat protein [1]; [3]): 51.9 nM
GGAUGACAAAGUCAUCCCUGACGAACAUGAGGAUCACCCAUGUAGGAUAUGCUACUCAAAGAGUAGCAGAAGGACAUGUGUCUU	31.2 nM	150 nM			
UUUAUGUCAGGAUAUGAGUAGUAGAACAAUAGUACUACUACUCAGAAGGGACAUGAGGAUCACCCAUGUUUCUC	23.4 nM	143 nM			
GGAAGACAUGAGGAUCACCCAUGUGGGAUUAUGGGAGGAUAUACAAAGACGAGAGUCAGAGUAGAAGGCCUAGGAU			84.3 nM	33.9 nM	
GUUAUAACAGUCAGGAUAUUUAAGCUUAUCGAGCUAGAGAAGGGACAUGAGGAUCACCCAUGUAGCCUCGUUAG	16 nM	17.1 nM			
GUAGAGUAAGGAUAUGGAGAAUAGGAUAGAAUGGUUAGAAUCUAGAAGGUACAUGAGGAUCACCCAUGUAAUGU	21.7 nM	20.8 nM			
UCAUACUUUCGAGGAUAUCGGUUAACAUAUUAACGAGAAGGCGAUAUAUUGUUUAAUCUUAUAAACAUGAGGAUCACCCAUGUA			33.9 nM	25.4 nM	
CAGUACUGAGGAUAUACAUGAGGAUCACCCAUGUGUUCCAGCUAGGAAACUAGCAAUAGUAGAAGGCAGUACUG	20.1 nM	315 nM			
GUAGCUAUCGGAGGAUAUUCAUGAUACAUGAGGAUCACCCAUGUUAAAUUGGGAGAAGGCCGAUAGCUACAAGAGCGAAAGCUC			14.8 nM	5.54 nM	
GUUCUUCCUGUAAGGAUAUCCAUGUAUCAGUUUAUGGAGAAGGUACAUGAGGAUCACCCAUGUCACCCGCGUUA	20.1 nM	46.1 nM			
CCUCCGUAUUAGGAUAUCGUCCCGGAAACGGGACGAGAAGGAAUAACAUGAGGAUCACCCAUGUUAACGUGAUG	18.8 nM	46.7 nM			
CGUUUAUUUAUGGGUUUAGAUUAUGAGGAUAUCAUUUUUUUAUACAUGAGGAUCACCCAUGUUACUGAGAAGGCAUAAUUAACG			16.4 nM	7.09 nM	
UUACUAUUACAGAAGGUUAAAUAAUAUAUAAAUGAAGGAUAUGUAACAUGAGGAUCACCCAUGUUUCACCCACAUGAGGAUCAC	13.9 nM	12 nM			
GUCACCUCGUGAGGAUAUACAACACUGCUUCGGCAGUGUAUUAAGAUCACAUGAGGAUCACCCAUGUAGAAGGCACGAGCUGAU	17.2 nM	221 nM			
UAAACGUUCUAGAAGGUGCUUUUGUUAAACAAGCAAGGAUAUAGACAUGAGGAUCACCCAUGUCUUUGUGACAUCGACAUACUU	8.44 nM	11.2 nM			
ACAUGAGGAUCACCCAUGUGGACAUAGGAUAUUGGUGAUCAGGCGUGUUAUACAGGAUAGGUCUGCGAGAAGGGUGUGCGUUGC			406 nM	218 nM	
CGUUCACAUGAGGAUCACCCAUGUCAGAUUUGGUCAGGAUAUGGUCGGCUUCCGCUAUUGCCAGAAGGGACUGUUG			30.5 nM	23.9 nM	
GGGAGUGGAGGGAAUAACAUGAGGAUCACCCAUGUAUGGGAGAGAAGGCAGGUCGGAGGGCGGUCUGAGGAUAUUUAGACUCCU			8.96 nM	7.43 nM	
UUAUUUUGUCAAGGAUAUGUAGUAUUGAUUUGAAAACAUGAGGAUCACCCAUGUAUAUGGUGGGAACAGAAGGUGAAUGUUGAA	311 nM	290 nM			
GUGCACAUUCGAGGAUAUCGGAGAGGGAUCCUUCGAGAAGGCGAUUCAUGCUGUGUUAUUCUGGACAUGAGGAUCACCCAUGUG			265 nM	125 nM	
AUGUGAGCAGGAUAUGCAGGUGUGCCGGAAGAAAGAAGAGGACAUGAGGAUCACCCAUGUAGAAGGGCUAGCCC	49 nM	31.3 nM			
UCGUGGUUAGGAUAUACAUGAGGAUCACCCAUGUGUGGCAGGGAGCGCCGACGGGCUUGUAGAAGGGAUGCGCA	40.4 nM	39.6 nM			
AAAAAUGGAGGAUAUACAUGAGGAUCACCCAUGUGUGGCUAUACUAUGUGCUCGUCAGGUAGAAGGCCAAAAAA	31.2 nM	59.2 nM			
GAUUCGGGAGGAUAUACAUGAGGAUCACCCAUGUGUUUUUUGUGUGUUAUGUUAUCGUGUAGAAGGUUUGGGUC	144 nM	203 nM			
GCGCUGCGUCAGAAGGGCCGAAAAGAGAAGACGGCAGGAUAUGACAUGAGGAUCACCCAUGUACACGUCGCCGUGGGUGUUGGA	57.9 nM	65 nM			
ACAUACUUUCGAGGAUAUCGGUGAUAUAUUUAACGAGAAGGCGAUAAAAGAUAUAAACUUAUAGACAUGAGGAUCACCCAUGUA			27.4 nM	27.1 nM	

Sequence	apparent Kd (MS2 coat protein [2]; [4])	apparent Kd (MS2 coat protein [2]; [5])	apparent Kd (MS2 coat protein [2]; [6])	apparent Kd (MS2 coat protein [2]; [7])	also measured
AUUGUUCGAGAGAAGGGAACAUGAGGAUCACCCAUGUUACCUCACCUGGUGACGGAACUCCAAGUUCAGGAUAUCUCGAGCGAU	5.63 nM	8.59 nM			
AAUAACAGAGGAUAUACUAUUUUAUGUGUUUGUUGUUUUGAACAUGAGGAUCACCCAUGUAGAAGGCUGAAUAA	22.6 nM	25.6 nM			
GGACGUCCCAUUAACAUGAGGAUCACCCAUGUCAAAAGACAUGAGGAUAUGCUACCUAAUUGGUAGCAGAAGGCAUGGACGUCC			878 nM	85.4 nM	
UGGUACUAGGGAGGAUAUGGGAAGAUACAUGAGGAUCACCCAUGUUUAAGAAUGCCGAGAGCCAACUAGAAGGCCCUAGUACCU			120 nM	16.7 nM	
GAGUACUGAGGAUAUACAUGAGGAUCACCCAUGUGUUCCAGCUAGGAAACUAGCAAAAGUAGAAGGCAGUACUG	19.5 nM	156 nM			
CCACGUCUCAUUAACAUGAGGAUCACCCAUGUCAAAAGACAUGAGGAUAUGGAUCCUAAUUGGAUCCAGAAGGCAUGGACGUGG			516 nM	59.4 nM	
GCGUAUAAGGUGUAGCUAGACAUUCAAGAAGGGUGAAGAACAUGAGGAUCACCCAUGUAGUAGGUACAGGAUAUUGAUUUACGC			656 nM	372 nM	
CCUCAUAUUUAGGAUAUGAUUGGUAAUUAUUAGUUAGAAGGAGGUACAUGAGGAUCACCCAUGUAAUAUUUAAA	21.5 nM	21.2 nM			
UGUAUGGACAGAGGAUAUGCCGAUAGGAUCUACUAUCGAAGAAUCCUCACAUGAGGAUCACCCAUGUAGAAGGCUGUCCAUACU	25.3 nM	150 nM			
AACUUACAUGAGGAUCACCCAUGUCAGGAUAUCGAAAUUGGCUCGCAAUUGCGAGCGACGAGAAGGGACGUUUU	17.3 nM	24.8 nM			
GUGUACGGAGGAUAUAUGUGGGCAGGCUGACCUGCAGCUUCACAUGAGGAUCACCCAUGUAGAAGGCUGUGCAC	22.2 nM	92.9 nM			
UAUUAAACAUAGGAUAUCGAAUAAAUCAUUUAACGAGAAGGAUGAACAUGAGGAUCACCCAUGUGGUAUCAUGG	246 nM	256 nM			
CGCUAGUCAGGAUAUACGAACAUGUCAAAAGACGUGAAGGGACAUGAGGAUCACCCAUGUAGAAGGGACUAGCA	35.7 nM	114 nM			
CACAUUUUAACAGGAUAUGUAAGGUUGUUUAUUAUUGCAUUUACACUCAUUACAGAAGGGUUAUACAUGAGGAUCACCCAUGUG			20.1 nM	14.5 nM	
GGAUGACAAAGUCAUCCUAUUCGAACAUGAGGAUCACCCAUGUAGGAUAUGCAACUCAAAGAGUUGCAGAAGGACAUGUGCUUU	34.7 nM	166 nM			
UUCGAGCCAAGGCUCGCGAGUACACAGGAUAUGAAAAGUCACAUGAGGAUCACCCAUGUCCAAAAUCAGAAGGGUGAGACUAAG			520 nM	101 nM	
CACGUCAGGAAACGGAGCGGCCAACAUGAGGAUCACCCAUGUGAGGAUAUGCCUACUAAAAGUAGGCAGAAGGCACAGAAGGCA	38.2 nM	160 nM			
CCAUUCAGAGGAUAUGCGCAUAGAUAAGACUUUUUUUCUUAACAUGAGGAUCACCCAUGUAGAAGGCUGUACCC	21.6 nM	19.4 nM			
UUGGACGUCGUAGGAUAUGUAGGAUAUUCCUACAUGAGGAUCACCCAUGUUGACAUGGAAGAAGGACAGGAGGACGAUGUCCAU			346 nM	7.82 nM	
GCCGAUUAAGUCAGGAUAUACCUAUGGAUACAUAGGUAGAAGGGACAUGAGGAUCACCCAUGUUCCUCAGCGGC	16.6 nM	50.2 nM			
CAGAGGAUGUAAGGAUAUCGUCAGGAAUACUGACGAGAAGGUACAUGAGGAUCACCCAUGUAACUCUAAUAAUAAUAACCUCUG	12.6 nM	16.4 nM			
GGGCCCGGUGUGAGGAUAUGCCCGGGUAAAUUUGGGCAGAAGGCACAUGAGGAUCACCCAUGUAAGCCGGGUUU	14.8 nM	12.9 nM			
GUAGAGUAAGGAUAUGAUGAAUAGGAUAGAAUGGUUAGAAAUCAGAAGGUACAUGAGGAUCACCCAUGUAAUGU	22.7 nM	20.8 nM			
GGAAAACAUGAGGAUCACCCAUGUGAGGAUAUCGAUGUCCAAAAAGAAGUGCGGGACUCGAGAAGGCACUUGGA	52.7 nM	37.5 nM			
CCUUUGUCAGGAUAUCGAAAAGGGAGGCCAAAGGCCUCCGGUGAGAAGGGACAUGAGGAUCACCCAUGUGAAAA	77.3 nM	383 nM			
AAAUUUAACGAAGGAUAUGCUUACAUGAGGAUCACCCAUGUGUGCCUUGUGAUGCUGAUUAAGUUGCAGAAGGUCGUAUACAUA	124 nM	414 nM			
AGCUAGUACCGAGGAUAUACAUACAUGAGGAUCACCCAUGUAUACAUGAAUUUAUGAGACUACAUGUAGAAGGCGGUACUAGCA			58.9 nM	15.9 nM	
